Values after ≈ are worked out from the molar mass of the structure shown.
What was measured:
A2058 [1] = test: Cytotoxicity against human A2058 cells at 10 uM after 48 hrs […]; assay type: functional
Plasmodium falciparum = test: Antimicrobial activity against chloroquine-resistant Plasmodium falciparum W2; assay type: functional, organism-based
How it was run: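 Chloroquine-resistant W2 strain tested, with chloroquine as positive control; IC50 reported in µg/mL.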

DU-145 [2] = test: Cytotoxicity against human DU145 cells at 10 uM after 48 hrs […]; assay type: functional
DU-145 [3] = test: Cytotoxicity against human DU145 cells after 48 hrs by MTT assay; assay type: functional, cell-based; conditions: DU-145, 48 h
How it was run: (§1)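 Cells cultured in RPMI-1640 or DMEM with 10% FBS and penicillin/streptomycin at 37 °C, 5% CO2, then seeded at 5,000/well and left overnight. Compound given at 0.1, 0.5, 1, 5, 10, 20 and 50 µM for 48 h with a DMSO vehicle control. Viability read by MTS formazan absorbance at 490 nm, in quadruplicate, and IC50 derived from the dose series.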

A2058 [4] = test: Cytotoxicity against human A2058 cells after 48 hrs by MTT assay; assay type: functional, cell-based; conditions: A2058, 48 h; how it was run: as §1
[5] = system: Mycobacterium tuberculosis; test: Antimycobacterial activity Mycobacterium tuberculosis H37Rv; assay type: functional, organism-based

| Structure (SMILES) | Activity (A2058 [1]) [%] | IC50 (Plasmodium falciparum) [µg/mL] | Activity (DU-145 [2]) [%] | IC50 (DU-145 [3]) [µM] | IC50 (A2058 [4]) [µM] | IC50 [5] [µg/mL] |
| --- | --- | --- | --- | --- | --- | --- |
| CCCCCCCCCCCCCCCC[C@]1(C)C[C@@](C)(CC(=O)OC)OO1 | 69 | > 10 | 38 | 8 | > 10 | – |
| CCCCCCCCCCCCCCCC[C@@](C)(O)C[C@](C)(O)CC(=O)OC | 79 | > 10 | 81 | > 10 | > 10 | – |
| CCCCCCCCCCCCCCCC[C@]1(C)C[C@@](C)(O)CC(=O)O1 | 60 | > 10 | 102 | > 10 | > 10 | 30 (≈ 81.4 µM) |
| CCCCCCCCCCCCCCCC[C@@](C)(O)C[C@]1(C)OC(=O)C[C@@H]1O | 75 | 0.6 (≈ 1.51 µM) | 79 | 24 | 24 | 13 (≈ 32.6 µM) |
| CCCCCCCCCCCCCCCC[C@]1(C)C[C@]2(C)OC(=O)C[C@@H]2OO1 | 8 | 0.3 (≈ 0.756 µM) | 13 | 2 | 0.8 | 68 (≈ 171 µM) |
| C[C@@](O)(CCCCCCCCCc1ccc(O)cc1)C[C@]1(C)OC(=O)C[C@@H]1O | 81 | 7 (≈ 17.8 µM) | 95 | > 10 | > 10 | – |
| CC/C=C/C=C/C=C/CCCCCCCC[C@]1(C)C[C@@](C)(CC(=O)OC)OO1 [EPIPLAKINIC ACID F METHYL ESTER] | 86 | 4 (≈ 10.2 µM) | 92 | > 10 | > 10 | 62 (≈ 158 µM) |
| CC/C=C/C=C/C=C/CCCCCCCC[C@@]1(C)C[C@](C)(CC(=O)O)OO1 [EPIPLAKINIC ACID F] | 51 | 3 (≈ 7.92 µM) | 15 | 1 | > 10 | 92 (≈ 243 µM) |
| C[C@]1(CC(=O)O)C[C@@](C)(CCCCCCCCC(=O)O)OO1 [EPIPLAKINIDIOIC ACID] | 23 | 0.3 (≈ 0.948 µM) | 31 | 4 | 3 | – |
| C[C@@]1(CCCCCCCCCc2ccc(O)cc2)C[C@]2(C)OC(=O)C[C@@H]2OO1 [PLAKORTOLIDE F] | 71 | – | 62 | > 10 | > 10 | 59 (≈ 151 µM) |
| CC/C=C/C=C/C=C/CCCCCCCC[C@]1(C)C[C@]2(C)OC(=O)C[C@@H]2OO1 [PLAKORTOLIDE J] | 106 | > 10 | 112 | > 10 | > 10 | 71 (≈ 182 µM) |
